{"source": "ChEMBL document CHEMBL1817631", "about": "“Synthesis and characterization of tritylthioethanamine derivatives with potent KSP inhibitory activity” (Bioorg Med Chem, 2011)", "key": {"NCI-H226": {"tested_on": "NCI-H226", "assay": "Growth inhibition of human NCI-H226 cells", "format": "functional"}, "OVCAR-8": {"tested_on": "OVCAR-8", "assay": "Growth inhibition of human OVCAR8 cells", "format": "functional"}, "SK-OV-3": {"tested_on": "SK-OV-3", "assay": "Growth inhibition of human SKOV3 cells", "format": "functional"}, "CCRF-CEM": {"tested_on": "CCRF-CEM", "assay": "Growth inhibition of human CCRF-CEM cells", "format": "functional"}, "NCI-H522": {"tested_on": "NCI-H522", "assay": "Growth inhibition of human NCI-H522 cells", "format": "functional"}, "K562": {"tested_on": "K562", "assay": "Growth inhibition of human K562 cells", "format": "functional"}, "SK-MEL-28": {"tested_on": "SK-MEL-28", "assay": "Growth inhibition of human SK-MEL-28 cells", "format": "functional"}, "HL-60(TB)": {"tested_on": "HL-60(TB)", "assay": "Growth inhibition of human HL-60(TB) cells", "format": "functional"}, "SK-MEL-2": {"tested_on": "SK-MEL-2", "assay": "Growth inhibition of human SK-MEL-2 cells", "format": "functional"}, "TK-10": {"tested_on": "TK-10", "assay": "Growth inhibition of human TK10 cells", "format": "functional"}, "HT-29": {"tested_on": "HT-29", "assay": "Growth inhibition of human HT-29 cells", "format": "functional"}, "SR": {"tested_on": "SR", "assay": "Growth inhibition of human SR cells", "format": "functional"}, "OVCAR-5": {"tested_on": "OVCAR-5", "assay": "Growth inhibition of human OVCAR5 cells", "format": "functional"}, "[1]": {"target": "Chromosome-associated kinesin KIF4A (Homo sapiens) (UniProt O95239)", "sequence (O95239 whole entry)": "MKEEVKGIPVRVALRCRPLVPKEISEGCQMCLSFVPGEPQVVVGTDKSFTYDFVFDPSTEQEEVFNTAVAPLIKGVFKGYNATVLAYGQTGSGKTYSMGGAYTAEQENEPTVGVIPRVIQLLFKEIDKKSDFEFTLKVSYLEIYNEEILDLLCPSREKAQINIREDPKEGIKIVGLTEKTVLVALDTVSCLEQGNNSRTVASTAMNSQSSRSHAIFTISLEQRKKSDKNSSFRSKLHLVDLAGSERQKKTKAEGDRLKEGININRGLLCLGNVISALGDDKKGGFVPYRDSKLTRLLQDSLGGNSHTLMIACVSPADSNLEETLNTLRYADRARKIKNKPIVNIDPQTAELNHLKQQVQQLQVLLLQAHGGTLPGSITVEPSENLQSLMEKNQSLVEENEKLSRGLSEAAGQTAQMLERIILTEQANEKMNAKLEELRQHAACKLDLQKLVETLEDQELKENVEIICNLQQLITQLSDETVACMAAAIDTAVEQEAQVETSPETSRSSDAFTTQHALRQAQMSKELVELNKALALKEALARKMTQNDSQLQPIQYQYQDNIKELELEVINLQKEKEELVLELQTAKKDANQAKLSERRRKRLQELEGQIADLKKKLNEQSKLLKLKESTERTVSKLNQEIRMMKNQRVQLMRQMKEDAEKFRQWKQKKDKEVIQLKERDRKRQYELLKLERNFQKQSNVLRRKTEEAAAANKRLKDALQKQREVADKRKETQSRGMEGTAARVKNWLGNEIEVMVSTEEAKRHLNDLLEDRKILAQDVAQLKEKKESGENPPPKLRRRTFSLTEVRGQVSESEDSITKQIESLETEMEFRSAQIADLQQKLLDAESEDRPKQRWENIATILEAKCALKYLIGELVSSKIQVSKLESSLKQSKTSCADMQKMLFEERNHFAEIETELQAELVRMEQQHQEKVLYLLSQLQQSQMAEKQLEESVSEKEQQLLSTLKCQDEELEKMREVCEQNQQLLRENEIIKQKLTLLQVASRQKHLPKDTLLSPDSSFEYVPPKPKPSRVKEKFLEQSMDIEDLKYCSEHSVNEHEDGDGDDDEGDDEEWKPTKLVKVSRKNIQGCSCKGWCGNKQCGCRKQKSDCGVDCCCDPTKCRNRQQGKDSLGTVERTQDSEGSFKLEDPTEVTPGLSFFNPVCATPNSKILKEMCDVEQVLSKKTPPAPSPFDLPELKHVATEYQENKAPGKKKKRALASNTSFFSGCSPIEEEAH", "assay": "Inhibition of chromokinesin"}, "OVCAR-3": {"tested_on": "OVCAR-3", "assay": "Growth inhibition of human OVCAR3 cells", "format": "functional"}, "HCT-15": {"tested_on": "HCT-15", "assay": "Growth inhibition of human HCT15 cells", "format": "functional"}, "SN12C": {"tested_on": "SN12C", "assay": "Growth inhibition of human SN12C cells", "format": "functional"}, "SK-MEL-5": {"tested_on": "SK-MEL-5", "assay": "Growth inhibition of human SK-MEL-5 cells", "format": "functional"}, "KM12": {"tested_on": "KM12", "assay": "Growth inhibition of human KM12 cells", "format": "functional"}, "SF-539": {"tested_on": "SF-539", "assay": "Growth inhibition of human SF539 cells", "format": "functional"}, "UO-31": {"tested_on": "UO-31", "assay": "Growth inhibition of human UO31 cells", "format": "functional"}, "EKVX": {"tested_on": "EKVX", "assay": "Growth inhibition of human EKVX cells", "format": "functional"}, "LOX IMVI": {"tested_on": "LOX IMVI", "assay": "Growth inhibition of human LOXIMVI cells", "format": "functional"}, "U-251": {"tested_on": "U-251", "assay": "Growth inhibition of human U251 cells", "format": "functional"}, "HeLa [2]": {"tested_on": "HeLa", "assay": "Inhibition of bipolar spindle formation in human HeLa cells at 1 uM", "format": "functional, cell-based", "summary_of_the_method": "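HeLa cells were grown in MEM with Earle's BSS, 10% FBS, sodium bicarbonate and pyruvate at 37°C in 5% CO2. They were exposed to compound in DMSO for 4 h, with 0.1% DMSO as carrier control. Cells were fixed in −20°C methanol and immunostained for tubulin, with DNA counterstained. Bipolar spindle formation was scored in 100 mitotic cells per condition.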"}, "SF-295": {"tested_on": "SF-295", "assay": "Growth inhibition of human SF295 cells", "format": "functional"}, "NCI-H322M": {"tested_on": "NCI-H322M", "assay": "Growth inhibition of human NCI-H322M cells", "format": "functional"}, "HOP-62": {"tested_on": "HOP-62", "assay": "Growth inhibition of human HOP62 cells", "format": "functional"}, "SF-268": {"tested_on": "SF-268", "assay": "Growth inhibition of human SF268 cells", "format": "functional"}, "[3]": {"target": "Kinesin-like protein KIF2C (Homo sapiens) (UniProt Q99661)", "sequence (Q99661 whole entry, the tested form may be a part)": "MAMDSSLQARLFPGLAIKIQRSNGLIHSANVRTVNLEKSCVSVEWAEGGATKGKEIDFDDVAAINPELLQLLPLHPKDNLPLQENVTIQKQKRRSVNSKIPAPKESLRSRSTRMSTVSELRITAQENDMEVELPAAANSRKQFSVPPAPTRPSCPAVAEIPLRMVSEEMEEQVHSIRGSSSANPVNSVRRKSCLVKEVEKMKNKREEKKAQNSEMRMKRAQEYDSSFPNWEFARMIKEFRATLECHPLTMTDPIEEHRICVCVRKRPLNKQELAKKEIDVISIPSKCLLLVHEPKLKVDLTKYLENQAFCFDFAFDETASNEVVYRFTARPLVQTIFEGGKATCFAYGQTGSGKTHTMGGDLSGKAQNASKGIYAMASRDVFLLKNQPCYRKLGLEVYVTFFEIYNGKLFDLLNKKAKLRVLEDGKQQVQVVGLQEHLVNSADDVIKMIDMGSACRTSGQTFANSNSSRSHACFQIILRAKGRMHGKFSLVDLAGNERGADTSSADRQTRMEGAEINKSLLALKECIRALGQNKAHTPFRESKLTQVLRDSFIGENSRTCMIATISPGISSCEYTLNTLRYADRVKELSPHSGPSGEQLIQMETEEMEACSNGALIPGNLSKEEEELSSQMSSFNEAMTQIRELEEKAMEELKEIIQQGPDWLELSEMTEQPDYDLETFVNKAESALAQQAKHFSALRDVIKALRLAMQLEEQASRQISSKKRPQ", "assay": "Inhibition of MACK", "summary_of_the_method": "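Microtubule-activated ATPase end-point assay with kinesin motor domain at 0.08 μg/μl final. Reactions were started with 2 mM ATP, run 5 min at room temperature, and stopped with CytoPhos. After 10 min more, absorbance was read at 650 nm. Compounds were tested at 0.25–10 μM against a 0.1% DMSO control, in triplicate. IC50 came from four-parameter non-linear regression.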"}, "Malme-3M": {"tested_on": "Malme-3M", "assay": "Growth inhibition of human MALME-3M cells", "format": "functional"}, "MOLT-4": {"tested_on": "MOLT-4", "assay": "Growth inhibition of human MOLT4 cells", "format": "functional"}, "HeLa [4]": {"tested_on": "HeLa", "assay": "Induction of KSP depletion in human HeLa cells after 4 hrs by immunofluorescence analysis relative to STLC", "format": "functional", "summary_of_the_method": "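HeLa cells in MEM/Earle's BSS with 10% FBS at 37°C, 5% CO2 were exposed 4 h to DMSO-dissolved compound over a range of doses. They were then fixed in 100% MeOH at −20°C (≥30 min), rehydrated in PBS, blocked in PBS-5% BSA, and stained overnight at 4°C with mouse anti-KSP plus rabbit anti-EB1 (microtubules). DNA was counterstained. Green channel was imaged at equal exposure.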"}, "M14": {"tested_on": "M14", "assay": "Growth inhibition of human M14 cells", "format": "functional"}, "[5]": {"target": "T1, Kinesin-like protein Klp61F (Drosophila melanogaster) (UniProt P46863)", "T1 sequence (whole entry)": "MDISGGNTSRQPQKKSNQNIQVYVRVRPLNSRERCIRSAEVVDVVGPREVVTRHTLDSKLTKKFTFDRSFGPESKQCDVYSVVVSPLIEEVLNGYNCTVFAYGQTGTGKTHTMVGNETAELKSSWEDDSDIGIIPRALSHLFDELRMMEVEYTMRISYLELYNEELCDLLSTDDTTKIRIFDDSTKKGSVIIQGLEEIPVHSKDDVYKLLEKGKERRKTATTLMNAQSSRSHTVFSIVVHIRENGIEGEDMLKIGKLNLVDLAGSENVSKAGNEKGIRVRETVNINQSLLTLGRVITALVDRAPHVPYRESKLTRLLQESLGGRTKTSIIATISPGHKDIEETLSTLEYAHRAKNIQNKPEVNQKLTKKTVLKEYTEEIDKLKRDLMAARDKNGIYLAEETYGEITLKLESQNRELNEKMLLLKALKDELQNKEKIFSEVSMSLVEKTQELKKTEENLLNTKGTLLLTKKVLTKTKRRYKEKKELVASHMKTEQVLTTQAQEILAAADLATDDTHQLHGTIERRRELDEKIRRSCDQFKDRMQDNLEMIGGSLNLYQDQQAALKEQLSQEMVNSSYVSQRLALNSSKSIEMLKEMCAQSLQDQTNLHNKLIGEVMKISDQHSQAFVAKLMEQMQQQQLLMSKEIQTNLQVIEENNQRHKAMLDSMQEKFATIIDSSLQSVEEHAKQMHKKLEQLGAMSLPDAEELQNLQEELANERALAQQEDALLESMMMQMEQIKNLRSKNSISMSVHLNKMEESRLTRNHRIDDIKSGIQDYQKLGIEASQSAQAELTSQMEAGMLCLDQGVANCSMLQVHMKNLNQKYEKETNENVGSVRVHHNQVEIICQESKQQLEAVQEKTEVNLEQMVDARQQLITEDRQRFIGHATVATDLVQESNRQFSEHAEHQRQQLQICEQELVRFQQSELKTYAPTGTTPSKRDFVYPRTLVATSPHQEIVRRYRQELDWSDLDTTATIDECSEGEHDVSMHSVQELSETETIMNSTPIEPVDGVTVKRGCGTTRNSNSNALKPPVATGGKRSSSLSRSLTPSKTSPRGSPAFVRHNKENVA", "assay": "Inhibition of Drosophila melanogaster Klp61F in S2 cells at 100 uM up to 7 hrs by immunofluorescence analysis", "format": "cell-based", "summary_of_the_method": "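Drosophila S2 cells were exposed to compound over a three-log concentration range up to 100 μM, with treatments extending up to 7 h. Bipolar spindle formation was scored by immunofluorescence.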"}, "OVCAR-4": {"tested_on": "OVCAR-4", "assay": "Growth inhibition of human OVCAR4 cells", "format": "functional"}, "[6]": {"assay": "Growth inhibition of human […] cells", "format": "functional"}}, "note": "Calls of active or inactive are those of the source. No cut-off for these calls is given here."}
{"smiles": "COc1ccc(C(SC[C@H](N)CO)(c2ccccc2)c2ccccc2)cc1", "values": [{"measurement": "GI50", "setting": "NCI-H226", "result": 2750, "unit": "nM"}, {"measurement": "GI50", "setting": "OVCAR-8", "result": 420, "unit": "nM"}, {"measurement": "GI50", "setting": "SK-OV-3", "result": 80, "unit": "nM"}, {"measurement": "GI50", "setting": "CCRF-CEM", "result": 100, "unit": "nM"}, {"measurement": "GI50", "setting": "NCI-H522", "result": 220, "unit": "nM"}, {"measurement": "GI50", "setting": "K562", "result": 60, "unit": "nM"}, {"measurement": "GI50", "setting": "SK-MEL-28", "result": 620, "unit": "nM"}, {"measurement": "GI50", "setting": "HL-60(TB)", "result": 190, "unit": "nM"}, {"measurement": "GI50", "setting": "SK-MEL-2", "result": 240, "unit": "nM"}, {"measurement": "GI50", "setting": "TK-10", "result": 460, "unit": "nM"}, {"measurement": "GI50", "setting": "HT-29", "result": 340, "unit": "nM"}, {"measurement": "GI50", "setting": "SR", "result": 10, "unit": "nM"}, {"measurement": "GI50", "setting": "OVCAR-5", "result": 390, "unit": "nM"}, {"measurement": "inhibition", "setting": "[1]", "result": "inactive"}, {"measurement": "GI50", "setting": "OVCAR-3", "result": 200, "unit": "nM"}, {"measurement": "GI50", "setting": "HCT-15", "result": 210, "unit": "nM"}, {"measurement": "GI50", "setting": "SN12C", "result": 320, "unit": "nM"}, {"measurement": "GI50", "setting": "SK-MEL-5", "result": 60, "unit": "nM"}, {"measurement": "GI50", "setting": "KM12", "result": 220, "unit": "nM"}, {"measurement": "GI50", "setting": "SF-539", "result": 260, "unit": "nM"}, {"measurement": "GI50", "setting": "UO-31", "result": 1100, "unit": "nM"}, {"measurement": "GI50", "setting": "EKVX", "result": 510, "unit": "nM"}, {"measurement": "GI50", "setting": "LOX IMVI", "result": 490, "unit": "nM"}, {"measurement": "GI50", "setting": "U-251", "result": 190, "unit": "nM"}, {"measurement": "inhibition", "setting": "HeLa [2]", "result": "Active"}, {"measurement": "GI50", "setting": "SF-295", "result": 280, "unit": "nM"}, {"measurement": "GI50", "setting": "NCI-H322M", "result": 110, "unit": "nM"}, {"measurement": "GI50", "setting": "HOP-62", "result": 510, "unit": "nM"}, {"measurement": "GI50", "setting": "SF-268", "result": 110, "unit": "nM"}, {"measurement": "inhibition", "setting": "[3]", "result": "inactive"}, {"measurement": "GI50", "setting": "Malme-3M", "result": 360, "unit": "nM"}, {"measurement": "GI50", "setting": "MOLT-4", "result": 280, "unit": "nM"}, {"measurement": "fold change (FC)", "setting": "HeLa [4]", "result": 1.63}, {"measurement": "GI50", "setting": "M14", "result": 20, "unit": "nM"}, {"measurement": "inhibition", "setting": "[5]", "result": "inactive"}, {"measurement": "GI50", "setting": "OVCAR-4", "result": 1620, "unit": "nM"}, {"measurement": "GI50", "setting": "[6]", "result": 30, "unit": "nM"}]}
